Laboratory results taken from ChEMBL document CHEMBL4190396, “Discovery of Novel Small-Molecule Inhibitors of NF-κB Signaling with Antiinflammatory and Anticancer Properties” (J Med Chem, 2018).
The source made the active and inactive calls. The calls are words filed in the database; no cut-off is given here.

Experiments:
HeLa [1] = test: Cell cycle arrest in human HeLa cells assessed as accumulation at G2/M phase at 20 uM after 24 hrs by propidium iodide staining based flow cytometry (reference value: 15.7%); format: functional
Procedure, shortened: (§1)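 HeLa cells, 3×10^5/well, attached overnight, switched to serum-free medium for synchronisation, then DMSO or 5, 10, 20 µM for 24 h; cells fixed, PI-stained, G0/G1, S and G2/M fractions by flow cytometry; n = 3, mean ± SD.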

[2] = molecular target: Proto-oncogene tyrosine-protein kinase Src (Mus musculus) (UniProt P05480); test: Inhibition of LPS-induced SRC phosphorylation in mouse RAW264.7 cells preincubated for 1 hr followed by LPS stimulation for 30 mins by Western blot method; format: cell-based
Sequence of Proto-oncogene tyrosine-protein kinase Src (Mus musculus) (P05480 2-535 limits assumed): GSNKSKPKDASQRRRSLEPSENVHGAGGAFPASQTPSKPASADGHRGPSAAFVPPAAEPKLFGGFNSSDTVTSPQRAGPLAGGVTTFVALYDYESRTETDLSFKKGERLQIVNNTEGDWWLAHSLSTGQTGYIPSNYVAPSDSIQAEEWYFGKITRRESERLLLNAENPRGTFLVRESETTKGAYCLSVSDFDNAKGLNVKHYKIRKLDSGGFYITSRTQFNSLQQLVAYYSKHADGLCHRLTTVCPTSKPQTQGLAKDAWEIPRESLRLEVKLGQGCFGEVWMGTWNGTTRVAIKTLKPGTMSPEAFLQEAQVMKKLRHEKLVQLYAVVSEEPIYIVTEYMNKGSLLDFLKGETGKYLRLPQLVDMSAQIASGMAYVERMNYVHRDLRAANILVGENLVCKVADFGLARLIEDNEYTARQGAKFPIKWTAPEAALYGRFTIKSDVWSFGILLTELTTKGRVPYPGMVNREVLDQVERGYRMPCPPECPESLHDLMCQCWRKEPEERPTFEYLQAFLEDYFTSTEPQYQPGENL
Procedure, shortened: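 RAW 264.7 cells, 3×10^6 per dish overnight, pretreated 1 h with 1, 5 or 10 µM, then LPS 100 ng/mL for 15 or 30 min; nuclear/cytoplasmic lysates (20–30 µg) run on 10% SDS-PAGE, immunoblotted for phospho/total proteins, GAPDH loading control, ECL, densitometry; three independent experiments.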

RAW264.7 = test: Antiinflammatory activity in mouse RAW264.7 cells assessed as decrease in LPS-induced NO production after 18 hrs by DAN assay; format: functional, cell-based
Procedure, shortened: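 RAW 264.7 cells at 2×10^5 cells/mL, 24 h, medium refreshed, then LPS 100 ng/mL with or without graded compound for 18 h; nitrite in medium reacted with 2,3-diaminonaphthalene (0.05 mg/mL in 0.62 M HCl), 15 min in dark, as NO readout. n = 3, mean ± SD.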

HeLa [3] = test: Cell cycle arrest in human HeLa cells assessed as accumulation at S phase at 20 uM after 24 hrs by propidium iodide staining based flow cytometry (reference value: 34.9%); format: functional; procedure, shortened: as §1
Protein kinase C (PKC) [4] = test: (§2) Inhibition of PKC in TLR null HEK-blue cells assessed as inhibition of PMA-induced NF-kappaB activation-mediated SEAP production after 24 hrs by Quanti-blue-based assay; format: cell-based, Homo sapiens
[5] = molecular target: T1, Protein kinase C (PKC) (Homo sapiens) (UniProt O94806+P41743+P17252+P05129+Q05655+P05771+Q05513+Q02156+P24723+Q15139+Q04759); test: as §2; format: cell-based
HeLa [6] = test: Growth inhibition of human HeLa cells after 48 hrs by WST1 assay; format: functional
Protein kinase C (PKC) [7] = test: (§3) Inhibition of PKC in HEK-blue cells expressing human TLR7 assessed as inhibition of PMA-induced NF-kappaB activation-mediated SEAP production after 24 hrs by Quanti-blue-based assay; format: cell-based
[8] = molecular target: T1, Protein kinase C (PKC) (Homo sapiens); test: as §3; format: cell-based
[9] = molecular target: Toll-like receptor 8 (Homo sapiens) (UniProt Q9NR97); test: Antagonist activity at human TLR8 expressed in HEK293 cells assessed as decrease in R848-induced NF-kappaB activation-mediated SEAP production at 10^-9 to 10^-5 M after 24 hrs by Quanti-blue-based assay; format: cell-based
Sequence of Toll-like receptor 8 (Homo sapiens) (Q9NR97 whole entry): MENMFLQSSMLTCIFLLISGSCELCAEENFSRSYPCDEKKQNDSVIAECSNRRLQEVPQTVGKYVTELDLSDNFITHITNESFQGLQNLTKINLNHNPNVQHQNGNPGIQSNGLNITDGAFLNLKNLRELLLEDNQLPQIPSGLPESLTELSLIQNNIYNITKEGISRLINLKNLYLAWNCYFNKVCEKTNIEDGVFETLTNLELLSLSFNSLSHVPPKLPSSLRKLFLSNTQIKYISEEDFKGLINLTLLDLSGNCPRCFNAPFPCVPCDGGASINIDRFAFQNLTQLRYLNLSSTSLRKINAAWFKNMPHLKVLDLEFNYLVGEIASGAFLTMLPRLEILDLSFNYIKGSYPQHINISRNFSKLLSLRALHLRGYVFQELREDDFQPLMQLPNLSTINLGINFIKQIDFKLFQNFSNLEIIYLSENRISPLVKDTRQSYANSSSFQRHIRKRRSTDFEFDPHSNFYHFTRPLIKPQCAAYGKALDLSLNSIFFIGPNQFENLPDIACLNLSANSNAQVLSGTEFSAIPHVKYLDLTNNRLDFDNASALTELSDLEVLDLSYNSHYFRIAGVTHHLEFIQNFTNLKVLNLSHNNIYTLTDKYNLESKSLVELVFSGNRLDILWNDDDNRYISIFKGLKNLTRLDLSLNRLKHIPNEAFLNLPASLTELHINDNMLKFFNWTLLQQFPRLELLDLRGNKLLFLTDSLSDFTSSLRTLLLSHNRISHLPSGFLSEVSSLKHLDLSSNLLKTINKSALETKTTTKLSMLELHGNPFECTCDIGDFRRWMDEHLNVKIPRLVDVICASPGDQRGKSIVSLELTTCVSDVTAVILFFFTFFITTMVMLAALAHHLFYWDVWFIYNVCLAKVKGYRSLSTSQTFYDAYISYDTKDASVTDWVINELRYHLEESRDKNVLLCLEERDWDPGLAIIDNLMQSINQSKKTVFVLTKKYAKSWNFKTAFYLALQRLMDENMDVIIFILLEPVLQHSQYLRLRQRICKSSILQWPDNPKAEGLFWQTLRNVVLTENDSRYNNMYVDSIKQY
Procedure, shortened: (§4)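 HEK293 cells stably carrying a human TLR plus an NF-κB-driven SEAP reporter, seeded 5×10^4/well for 24 h at 37 °C, then stimulated: Pam3CSK4 100 µg/mL (TLR1/2), Pam2CSK4 100 µg/mL, poly I:C 5 µg/mL (TLR3), LPS 20 ng/mL (TLR4), flagellin 100 ng/mL (TLR5), R848 1 µg/mL (TLR7, TLR8), CpG-ODN2006 1 µg/mL (TLR9). After 24 h with compound, supernatant mixed with QUANTI-Blue, 1 h 37 °C, OD 620 nm.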

[10] = molecular target: Proto-oncogene tyrosine-protein kinase Src (Homo sapiens) (UniProt P12931); test: Inhibition of wild-type human partial length SRC (L240 to L536 residues) expressed in bacterial expression system assessed as residual activity at 10 uM by Kinomescan method relative to control
Sequence of Proto-oncogene tyrosine-protein kinase Src (Homo sapiens) (P12931 2-536 limits assumed): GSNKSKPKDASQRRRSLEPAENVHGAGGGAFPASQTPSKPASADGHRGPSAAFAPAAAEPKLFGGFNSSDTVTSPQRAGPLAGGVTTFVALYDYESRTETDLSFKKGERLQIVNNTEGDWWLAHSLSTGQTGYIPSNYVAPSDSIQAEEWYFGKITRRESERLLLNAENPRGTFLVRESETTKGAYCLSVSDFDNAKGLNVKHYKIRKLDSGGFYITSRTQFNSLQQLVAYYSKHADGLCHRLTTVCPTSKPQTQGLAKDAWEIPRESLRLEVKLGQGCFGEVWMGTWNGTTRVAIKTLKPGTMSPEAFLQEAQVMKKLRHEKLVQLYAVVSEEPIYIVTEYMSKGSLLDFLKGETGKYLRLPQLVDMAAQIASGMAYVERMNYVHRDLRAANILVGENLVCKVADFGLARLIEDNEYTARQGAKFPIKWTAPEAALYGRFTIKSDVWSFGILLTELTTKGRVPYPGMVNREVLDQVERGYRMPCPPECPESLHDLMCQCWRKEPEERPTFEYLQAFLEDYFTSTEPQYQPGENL

HeLa [11] = test: Cell cycle arrest in human HeLa cells assessed as accumulation at S phase at 5 uM after 24 hrs by propidium iodide staining based flow cytometry (reference value: 34.9%); format: functional; procedure, shortened: as §1
HMEC = test: Cytotoxicity against HMEC up to 40 uM after 24 to 48 hrs by WST1 assay; format: cell-based; conditions: human
[12] = molecular target: T2, Toll-like receptor 7 (Homo sapiens) (UniProt Q9NYK1); test: Inhibition of human TLR7 expressed in HEK293 cells assessed as decrease in R848-induced NF-kappaB activation-mediated SEAP production at 5 uM after 24 hrs by Quanti-blue-based assay relative to control; format: cell-based
T2 sequence (whole entry): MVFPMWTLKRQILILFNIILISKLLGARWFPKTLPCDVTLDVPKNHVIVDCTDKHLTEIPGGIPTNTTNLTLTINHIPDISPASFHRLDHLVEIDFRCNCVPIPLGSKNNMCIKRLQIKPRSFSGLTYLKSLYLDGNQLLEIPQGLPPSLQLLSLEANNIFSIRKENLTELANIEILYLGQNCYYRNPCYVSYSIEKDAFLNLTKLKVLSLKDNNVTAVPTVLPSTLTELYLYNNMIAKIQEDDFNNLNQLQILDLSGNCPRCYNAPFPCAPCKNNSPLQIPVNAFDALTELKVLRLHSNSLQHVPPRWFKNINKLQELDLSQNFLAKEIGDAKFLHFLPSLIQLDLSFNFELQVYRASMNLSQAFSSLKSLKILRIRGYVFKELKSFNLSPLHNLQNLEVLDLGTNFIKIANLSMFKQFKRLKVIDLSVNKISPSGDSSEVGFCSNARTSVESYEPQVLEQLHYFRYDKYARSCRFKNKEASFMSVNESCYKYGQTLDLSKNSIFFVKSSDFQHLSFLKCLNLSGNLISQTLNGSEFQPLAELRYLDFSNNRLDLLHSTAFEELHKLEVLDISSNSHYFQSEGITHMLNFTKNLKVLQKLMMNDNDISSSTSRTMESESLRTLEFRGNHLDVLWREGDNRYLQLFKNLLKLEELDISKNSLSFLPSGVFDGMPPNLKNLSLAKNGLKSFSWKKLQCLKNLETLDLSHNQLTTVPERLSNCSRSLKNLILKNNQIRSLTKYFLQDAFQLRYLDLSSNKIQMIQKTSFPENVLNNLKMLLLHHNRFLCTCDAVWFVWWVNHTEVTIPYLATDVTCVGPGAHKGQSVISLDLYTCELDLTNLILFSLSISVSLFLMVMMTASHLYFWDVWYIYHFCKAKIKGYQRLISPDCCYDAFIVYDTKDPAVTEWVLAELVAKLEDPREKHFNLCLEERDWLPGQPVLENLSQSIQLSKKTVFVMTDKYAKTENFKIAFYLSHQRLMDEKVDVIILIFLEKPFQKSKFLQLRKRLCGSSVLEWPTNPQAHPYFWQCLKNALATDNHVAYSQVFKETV

HeLa [13] = test: Cell cycle arrest in human HeLa cells assessed as accumulation at G0/G1 phase at 10 uM after 24 hrs by propidium iodide staining based flow cytometry (reference value: 49.4%); format: functional; procedure, shortened: as §1
TLR2/TLR6 (Homo sapiens) = TLR2/TLR6 (Homo sapiens) (UniProt O60603+Q9Y2C9); test: Antagonist activity at human TLR2/6 expressed in HEK293 cells assessed as decrease in Pam2CSK4-induced NF-kappaB activation-mediated SEAP production at 10^-9 to 10^-5 M after 24 hrs by Quanti-blue-based assay; format: cell-based; procedure, shortened: as §4

- inhibition [2]: Dose-dependent effect
- IC50 (Protein kinase C (PKC) [4]): 370 nM
- inhibition [5]: Dose-dependent effect
- GI50 (HeLa [6]): 1350 nM
- IC50 (Protein kinase C (PKC) [7]): 590 nM
- inhibition [8]: Dose-dependent effect
- inhibition [9]: Active
- Activity [10]: 75%
- inhibition [12]: 99.6%
- inhibition (TLR2/TLR6 (Homo sapiens)): Active
Structure (SMILES): O=C(NNC(=O)c1csc(-c2ccc(Cl)cc2Cl)n1)c1ccccn1
- Activity (HeLa [1]): 3.9%
- Activity (RAW264.7): Active
- Activity (HeLa [3]): 29.1%
- Activity (HeLa [11]): 48.4%
- Activity (HMEC): Non-Toxic
- Activity (HeLa [13]): 54.7%
